Screening data: PubChem BioAssay, several laboratories
Most compounds without a hit are left out; they make up all but 4.1% or so of the library.
Redox H2O2 prof: compounds producing H2O2 with reducing agent – biochemical, NIH compound library profiling, artefact control for MLSCN library redox annotation, primary screen; hit rate 0.03% among 200,000; activation, % at 10 µM; AID 878, 2007; DTT-dependent redox cycling H2O2, phenol red/HRP absorbance; 100% = 100 µM peroxide control, 0% = buffer;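 active = activation of at least 50% relative to the plate's high and low controls in the primary single-dose screen; inactive = activation below 50%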;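 also: compound incubated with DTT at 0.8 mM final as the reducing agent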
KCC2 mod: KCC2 cotransporter modulators, thallium flux, primary screen, cell-based, HEK293 KCC2, FluoZin-2 fluorescence, MLSMR; Solute carrier family 12 member 5 (Homo sapiens), Q9H2X9; hit rate 2.2% among 190,000; KCC2 cells, thallium flux FluoZin-2 fluorescence; B-score of Tl+ flux slope (higher = more flux/activation; lower = inhibition) at 10 µM;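 active = thallium flux slope and its plate-corrected score both differing from the plate sample mean at a set confidence after two filtering rounds, in either direction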;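 also: slope of fluorescence scaled to starting intensity during 10 to 20 s after thallium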
Autophagy HCS: autophagy modulators in MEF cells, primary screen, imaging, high-content, MEF GFP-LC3; MEF GFP-LC3 puncta imaging; test concentration mostly 10 µM; calls only at 10 µM (by protocol); hit rate 0.98% among 190,000; AID 463193, 2010;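 active = percentage of spot-positive cells more than 3 SD above its plate mean, without a fluorescence outlier flag or 80% toxicity; inconclusive = no clear call, values can overlap the other calls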;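 also: spot-positive cell cutoff set from DMSO-treated cells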
Dynein transport: inhibitors of GR-EGFP nuclear translocation, primary screen, dynein cargo transport inhibitor project, imaging, high-content, 3617.4 mouse cells; test concentration mostly 20 µM; stimulated with dexamethasone, 1 µM; stronger effect = lower value; hit rate 0.47% among 220,000; z-score, hits read low; AID 1381, 2008;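 active = plate z-score of nuclear minus cytoplasmic receptor signal below a set negative limit, without overly bright fluorescence or cell loss, cut at about -3.5 in these data, passing the limit was not always enough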;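 also: z-score of nuclear minus cytoplasmic ring GR-EGFP intensity difference per well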
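Buffer or medium – tet-free medium with charcoal-stripped serum · Signal – automated 10x imaging of fixed Hoechst-stained cells · Also added – dexamethasone agonist, 1.0 µM final, for 30 min · Incubation – induction 48 h, compound 1 h, agonist 30 min · Read-out – GR-EGFP nuclear translocation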
ROMK mod: ROMK potassium channel modulators, primary screen, cell-based, thallium flux, MLSMR library | ATP-sensitive inward rectifier potassium channel 1 (Homo sapiens), P48048 | Tet-inducible ROMK, thallium flux fluorescence; actives lie on both sides | B-score at 10 µM | hit rate 2% among 130,000 | AID 1918, 2009;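 active = signal ratio slope over the read window, or its plate-corrected B-score, at least 3 SD from the plate mean, either direction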;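 also: B-score of the F/F0 ratio slope over 7 to 12 s after thallium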
Target sequence (P48048 whole entry, looked up): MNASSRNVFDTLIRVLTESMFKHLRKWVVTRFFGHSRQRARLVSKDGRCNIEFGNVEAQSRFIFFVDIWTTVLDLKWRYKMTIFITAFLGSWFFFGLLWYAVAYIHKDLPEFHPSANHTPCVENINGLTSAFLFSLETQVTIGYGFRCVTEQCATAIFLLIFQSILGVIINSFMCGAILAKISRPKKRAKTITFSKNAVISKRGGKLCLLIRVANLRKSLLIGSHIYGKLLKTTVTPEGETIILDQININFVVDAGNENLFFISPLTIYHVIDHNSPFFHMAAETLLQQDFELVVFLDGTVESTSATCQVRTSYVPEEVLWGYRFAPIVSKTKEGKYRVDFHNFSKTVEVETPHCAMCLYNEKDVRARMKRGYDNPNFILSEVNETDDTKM
ROMK hit retest: ROMK channel modulator hit retest, confirmation, cell-based, thallium flux, duplicate, resupplied hits; shares compounds with ROMK mod; hit rate 54% among 3,000; fluorescence ratio; stronger effect = lower value; normalized thallium flux (F/F0 slope) at 10 µM;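 active = Flux at 10 µM at least 3 SD below or above vehicle control mean in one or both replicates; inconclusive = no clear call, values can overlap the other calls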
Starred values were filed as active, the others as inactive; i = inactive; ? = inconclusive; . = not tested or not shown; + = active, no number.

SMILES	Redox H2O2 prof	KCC2 mod	Autophagy HCS	Dynein transport	ROMK mod	ROMK hit retest
Cc1ccc(S(=O)(=O)N2CCC(=O)N(C(COCc3ccc(C(F)(F)F)cc3)Cc3ccccc3)CC2)cc1 (stereo unspecified)	2.6	1.74	i	0.689	-6.66*	0.0755
O=C(O)c1ccc(NCCc2ccc(Cl)cc2)c([N+](=O)[O-])c1	-0.8	-0.442	i	-1.32	1.12	.
CC(C)CC1(C)NC(=O)N(CC(=O)Nc2cccc(S(=O)(=O)N(C)c3ccccc3)c2)C1=O (stereo unspecified)	-0.5	0.0208	i	-0.0935	0.0371	.
CCOC(=O)N1CCN(c2nc(-c3ccc(F)cc3)cs2)CC1	0.5	-0.0409	i	-0.748	-2.63*	?
Cc1ccc(-c2nc(NCCN3CCOCC3)c3ccccc3n2)cc1	1.4	0.361	i	-0.906	.	.
N=c1n(Cc2ccccc2)c2ccccc2n1CC(O)COc1ccccc1 (stereo unspecified)	-1.7	0.0781	i	-1.02	.	.
CC(C)OCCCNCC(O)c1ccccc1 (stereo unspecified)	-0.1	0.571	i	0.215	-0.681	.
CC(C)C(=O)c1cn(CC(=O)NCC2CCCO2)c2ccccc12 (stereo unspecified)	2.6	0.867	i	-0.15	1.6	.
CC(C)(C)C1CCC(C(=O)OCC(=O)Nc2ccc3[nH]c(=O)[nH]c3c2)CC1 (stereo unspecified)	-0.3	0.225	i	0.00665	-0.71	.
CCCCn1nnc(NC(=S)NC(=O)c2cccs2)n1	0.1	2.75	i	0.731	.	.
CC(c1ccco1)N(C(=O)c1ccccc1NS(=O)(=O)c1ccc(Cl)c([N+](=O)[O-])c1)c1ccccn1 (stereo unspecified)	2.6	1.07	i	-1.2	.	0.0624*
Cc1ccc(-n2ncc(C(=O)Nc3cc(Cl)ccc3C)c2C2CCNCC2)cc1C	-0.5	-0.717	i	-1.21	-3.25*	0.0455*
Clc1ccccc1-c1ncnc2ccc(Br)cc12	-0.9	-1.02	i	0.149	-0.444	.
CCOC(=O)COc1cccc2c(=O)n(CC(=O)NCc3ccc(F)cc3)ccc12	.	-0.031	.	-0.935	3.13*	0.0922
CCOC(=O)c1ccc(NC(=O)N2CCOCC2)cc1	-0.2	0.907	i	-0.0527	0.197	.
Cc1ccc(CCNC(=O)C2CCC(CNc3c(N4CCC(C)CC4)c(=O)c3=O)CC2)cc1 (stereo unspecified)	0.6	1.03	i	1.84	0.0397	.
N#Cc1ccccc1OCC(=O)OCC(=O)N1CCN(C(=O)c2ccco2)CC1	-2.1	0.623	i	0.261	-0.616	.
OC[C@@H]1CCCN1Cc1cn(-c2ccccc2)nc1-c1ccc2c(c1)OCO2	-1.5	.	i	-0.155	-1.12	.
Nc1ccc(S(=O)(=O)NC2=NCCCCC2)cc1N	-3.5	-0.175	i	1.1	-0.425	.
COc1ccc(S(=O)(=O)N(C)C)cc1NC(=O)CSc1nncs1	-0.7	0.1	i	-0.378	0.0855	.
O=C(NCCC1=CCCCC1)Nc1ccc2nsnc2c1	-0.5	1.48	i	1.55	0.416	.
COc1cccc(CNC(=O)C2CCN(Cc3cnn(-c4ccccc4)c3-n3cccc3)CC2)c1	0.3	-0.161	i	1.85	-3.54*	0.0548*
O=C(CC1NCCN(Cc2ccccc2)C1=O)Nc1ccccc1 (stereo unspecified)	.	-0.156	.	0.177	.	.
CCc1sc(NS(C)(=O)=O)nc1-c1ccccc1	0.2	0.546	i	-0.203	2.81*	0.0829
COCC1CCCCN1Cc1cn(-c2ccccc2)nc1-c1ccc2c(c1)OCO2 (stereo unspecified)	-1.0	0.273	i	2.38	-3.42*	0.065*
SMILES	Redox H2O2 prof	KCC2 mod	Autophagy HCS	Dynein transport	ROMK mod	ROMK hit retest
CCOc1cc(C)c(Cl)cc1S(=O)(=O)NC1CC(C)(C)NC(C)(C)C1	0.4	-0.141	i	-0.118	-3.66*	0.0645*
CCOc1ccccc1N1CC(C(=O)Nc2cccc(S(=O)(=O)N3CCCCC3)c2)CC1=O (stereo unspecified)	-0.9	-0.299	i	-0.0294	0.228	.
C=CCOC(=O)C1=C(C)OC(N)=C(C#N)C1c1ccc2c(c1)OCO2 (stereo unspecified)	-0.2	-2.09	i	-0.181	-3.22*	0.0849*
CON1C(=O)C(=O)N(OC)C2CCCCC21 (stereo unspecified)	-3.9	-0.0129	i	-0.163	.	?
CN(C)c1ccc(/C=C/c2ccc3ccccc3n2)cc1	.	0.111	.	0.449	.	.
C/C(CCN1CCCCc2nc(C)c(C)cc21)=N\O[C@@H](C)CN1CCCCc2nc(C)c(C)cc21	0.1	-0.255	i	0.408	-1.19	.
CCOC(=O)COc1cccc2c(=O)n(CC(=O)NCc3ccccc3)ccc12	.	0.57	.	-0.451	4.73*	0.0882
O=C(CSCCN1C(=O)c2ccccc2C1=O)Nc1ccc2ccccc2c1	0.2	-1.21	i	0.0652	.	.
CC(C)NC(=S)N(C)C1(c2ccccc2Cl)CCCCC1=O (stereo unspecified)	-0.1	0.515	i	-1.14	-0.277	.
Cc1ccc(S(=O)(=O)N2CCC(=O)N(C(COCc3ccc(Cl)c(Cl)c3)Cc3ccccc3)CC2)cc1 (stereo unspecified)	4.4	-2.6	i	0.0161	-4.74*	0.0615*
CC(C(=O)NC(C)(C)C)N(Cc1cccs1)C(=O)CCN1CCc2ccccc21 (stereo unspecified)	-0.4	2.55	i	-0.717	-0.175	.
COc1ccc2nc(Nc3ccccc3OC)sc2c1	0.9	0.293	i	-0.815	-0.989	.
CSc1ccccc1NC(=O)CN(c1ccccc1Br)S(C)(=O)=O	0.1	0.174	i	1.18	-0.98	.
O=C(CN1CCN(c2ccc([N+](=O)[O-])cc2)CC1)Nc1nccs1	-0.1	-0.876	i	-0.457	-1.08	.
O=C(CN1CCNCC1)NCCSc1ccc(Cl)cc1	-1.3	-0.421	i	0.802	-2.04*	0.0675*
O=C(Nc1cccc(-c2nnc(-c3ccccc3)o2)c1)c1ccc(Br)o1	2.8	.	i	-0.606	-1.23	0.0651*
O=C(NCc1n[nH]c(=S)n1-c1ccc(F)cc1)c1ccc(S(=O)(=O)N2CCCC2)cc1	0.2	-0.0329	i	-0.662	1.27*	0.0857
CCSc1nnc(NC(=O)c2c(-c3ccccc3Cl)noc2C)s1	-0.2	-0.285	i	-0.952	.	.
COCCN(Cc1ccccc1)C(=S)Nc1ccc(Cl)cc1	0.1	-1.1	i	-0.924	6.01*	0.0806
O=C(Nc1nnc(-c2ccco2)o1)c1ccc([N+](=O)[O-])s1	-0.3	-0.327	i	-0.582	0.61	.
COc1ccc(C(=O)NCc2nnc(SCC(=O)Nc3nc4ccccc4s3)o2)cc1OC	0.0	-1.23	i	-0.338	0.21	.
Cc1ccc(C(=O)NC(C)C(c2cccs2)N2CCCC2)s1 (stereo unspecified)	0.1	-0.178	i	0.737	-3.56*	0.0719
O=C(Nc1ccc(N2C(=O)CCC2=O)cc1Cl)c1cccs1	-0.4	-0.43	i	-0.87	0.354	.
Cc1ccc(OCCOc2ccc(Br)cc2)c([N+](=O)[O-])n1	-0.1	.	i	-0.309	-0.534	.
